Measurements reported in ChEMBL document CHEMBL4020710, “Discovery and evaluation of the hybrid of bromophenol and saccharide as potent and selective protein tyrosine phosphatase 1B inhibitors” (Eur J Med Chem, 2017).
Active and inactive are the calls of the source. The rule behind the calls is not given here.

Assays:
[1] = molecular target: T1, Tyrosine-protein phosphatase non-receptor type 1 (Homo sapiens, UniProt P18031); assay: Inhibition of recombinant PTP1B (unknown origin) using p-NPP as substrate after 30 mins by UV-spectroscopic analysis
T1 sequence (P18031 whole entry): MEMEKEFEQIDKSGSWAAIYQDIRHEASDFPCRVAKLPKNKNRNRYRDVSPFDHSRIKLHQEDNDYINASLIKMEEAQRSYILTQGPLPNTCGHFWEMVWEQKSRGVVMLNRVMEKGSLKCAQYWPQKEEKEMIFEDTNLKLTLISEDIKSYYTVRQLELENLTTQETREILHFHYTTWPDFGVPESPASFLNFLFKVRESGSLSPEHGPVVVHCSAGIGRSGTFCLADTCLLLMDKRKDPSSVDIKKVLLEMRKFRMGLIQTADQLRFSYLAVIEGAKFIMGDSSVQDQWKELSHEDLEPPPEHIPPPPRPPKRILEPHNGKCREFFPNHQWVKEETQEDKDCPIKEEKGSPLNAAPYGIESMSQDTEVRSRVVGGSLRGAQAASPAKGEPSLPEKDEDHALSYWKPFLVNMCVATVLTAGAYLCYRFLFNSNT

Homo sapiens = species on record: Homo sapiens; assay: Selectivity ratio of IC50 for TCPTP (unknown origin) to IC50 for recombinant PTP1B (unknown origin)
[2] = molecular target: T2, Receptor-type tyrosine-protein phosphatase F (Homo sapiens, UniProt P10586); assay: Inhibition of PTPLAR (unknown origin) at 20 ug/ml
[3] = molecular target: T2, Receptor-type tyrosine-protein phosphatase F; assay: Inhibition of PTPLAR (unknown origin)
[4] = molecular target: T3, Tyrosine-protein phosphatase non-receptor type 11 (Homo sapiens, UniProt Q06124); assay: Inhibition of SHP2 (unknown origin)
T3 sequence (Q06124 whole entry): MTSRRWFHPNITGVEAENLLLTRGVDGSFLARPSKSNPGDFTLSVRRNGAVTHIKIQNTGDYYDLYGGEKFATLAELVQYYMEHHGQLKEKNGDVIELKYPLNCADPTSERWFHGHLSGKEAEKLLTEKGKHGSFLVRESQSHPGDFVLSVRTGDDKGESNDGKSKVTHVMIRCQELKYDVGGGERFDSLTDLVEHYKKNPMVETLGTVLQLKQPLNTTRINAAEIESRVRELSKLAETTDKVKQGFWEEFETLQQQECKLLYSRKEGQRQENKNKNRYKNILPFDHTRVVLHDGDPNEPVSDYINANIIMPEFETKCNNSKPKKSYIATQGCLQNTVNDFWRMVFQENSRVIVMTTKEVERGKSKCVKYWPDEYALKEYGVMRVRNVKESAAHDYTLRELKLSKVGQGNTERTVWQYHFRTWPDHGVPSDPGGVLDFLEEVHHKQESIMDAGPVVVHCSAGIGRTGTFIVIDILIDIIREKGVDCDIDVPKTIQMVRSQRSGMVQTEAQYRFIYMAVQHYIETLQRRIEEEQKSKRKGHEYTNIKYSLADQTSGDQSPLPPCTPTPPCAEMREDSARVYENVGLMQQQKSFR

[5] = molecular target: T4, Tyrosine-protein phosphatase non-receptor type 2 (Homo sapiens, UniProt P17706); assay: Inhibition of TCPTP (unknown origin)
T4 sequence (P17706 whole entry): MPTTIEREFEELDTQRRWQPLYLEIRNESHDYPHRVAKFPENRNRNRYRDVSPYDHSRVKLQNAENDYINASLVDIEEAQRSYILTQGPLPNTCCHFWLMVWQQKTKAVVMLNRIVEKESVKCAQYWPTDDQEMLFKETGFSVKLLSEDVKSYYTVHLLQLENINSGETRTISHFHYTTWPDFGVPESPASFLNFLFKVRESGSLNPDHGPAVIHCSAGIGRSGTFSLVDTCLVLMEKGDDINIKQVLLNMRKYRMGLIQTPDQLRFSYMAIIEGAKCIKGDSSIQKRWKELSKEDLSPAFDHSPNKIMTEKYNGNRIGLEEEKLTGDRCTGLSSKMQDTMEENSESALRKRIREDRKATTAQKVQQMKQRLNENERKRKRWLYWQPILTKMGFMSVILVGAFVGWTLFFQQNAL

[6] = molecular target: T5, Tyrosine-protein phosphatase non-receptor type 1 (Homo sapiens) (UniProt P18031); assay: Inhibition of recombinant PTP1B (unknown origin) at 10 uM using p-NPP as substrate after 30 mins by UV-spectroscopic analysis
T5 sequence (whole entry): T1 sequence (P18031 whole entry)

[7] = molecular target: T5, Tyrosine-protein phosphatase non-receptor type 1 (Homo sapiens); assay: Binding affinity to human PTP1B (1 to 321 residues) at 50 uM by SPR assay
C2C12 [8] = assay: Effect on total Akt in mouse C2C12 cells at 0.1 to 1 uM after 8 hrs by Western blot analysis; format: ADME, cell-based; settings: c2c12, 8 h
C2C12 (Mus musculus) = assay: Drug absorption in mouse C2C12 myotubes assessed per million cells at 10 uM after 8 hrs by HPLC analysis; settings: c2c12, 8 h
[9] = molecular target: T6, Tyrosine-protein phosphatase non-receptor type 1 (Mus musculus) (UniProt P35821); assay: Inhibition of PTP1B in mouse C2C12 cells assessed as increase in IRbeta phosphorylation at Y1146 residues in mouse C2C12 cells at 0.1 to 1 uM after 8 hrs by Western blot analysis; format: cell-based
T6 sequence (whole entry): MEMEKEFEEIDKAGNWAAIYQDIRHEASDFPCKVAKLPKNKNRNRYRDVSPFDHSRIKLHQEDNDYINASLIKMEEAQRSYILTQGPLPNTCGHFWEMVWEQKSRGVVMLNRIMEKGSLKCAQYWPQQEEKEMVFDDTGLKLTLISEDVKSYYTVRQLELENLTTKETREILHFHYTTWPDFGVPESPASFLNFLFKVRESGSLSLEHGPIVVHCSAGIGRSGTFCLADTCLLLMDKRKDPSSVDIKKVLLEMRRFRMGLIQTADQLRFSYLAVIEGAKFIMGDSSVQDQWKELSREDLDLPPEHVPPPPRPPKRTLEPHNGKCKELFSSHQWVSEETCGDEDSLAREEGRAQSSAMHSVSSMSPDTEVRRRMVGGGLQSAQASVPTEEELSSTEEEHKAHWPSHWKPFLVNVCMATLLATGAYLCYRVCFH

[10] = molecular target: T6, Tyrosine-protein phosphatase non-receptor type 1 (Mus musculus); assay: Inhibition of PTP1B in mouse C2C12 cells assessed as increase in IRS1 phosphorylation at Y632 residues at 0.25 to 1 uM after 8 hrs by Western blot analysis; format: cell-based
[11] = Drug uptake in mouse C2C12 cells at 10 uM after 8 hrs by HPLC analysis; format: ADME, cell-based; settings: c2c12, 8 h
Summary of the method: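 C2C12 myotubes were exposed to 10 μM for 8 h, with DMSO-treated cells as the control. The medium was then removed and the cells disrupted. An equal amount of internal standard was added, cell debris was removed by filtration, and intracellular compound was quantified by HPLC.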

[12] = molecular target: T6, Tyrosine-protein phosphatase non-receptor type 1 (Mus musculus); assay: Inhibition of PTP1B in mouse C2C12 cells assessed as increase in Akt phosphorylation at S473 residues in mouse C2C12 cells at 0.1 to 1 uM after 8 hrs by Western blot analysis; format: cell-based
C2C12 [13] = assay: Effect on total IRbeta in mouse C2C12 cells at 0.1 to 1 uM after 8 hrs by Western blot analysis; format: ADME, cell-based; settings: c2c12, 8 h
[14] = molecular target: T5, Tyrosine-protein phosphatase non-receptor type 1 (Homo sapiens); assay: Competitive inhibition of PTP1B (unknown origin) using p-NPP as substrate after 30 mins by Lineweaver-Burk plot analysis

T2 sequence (P10586 whole entry): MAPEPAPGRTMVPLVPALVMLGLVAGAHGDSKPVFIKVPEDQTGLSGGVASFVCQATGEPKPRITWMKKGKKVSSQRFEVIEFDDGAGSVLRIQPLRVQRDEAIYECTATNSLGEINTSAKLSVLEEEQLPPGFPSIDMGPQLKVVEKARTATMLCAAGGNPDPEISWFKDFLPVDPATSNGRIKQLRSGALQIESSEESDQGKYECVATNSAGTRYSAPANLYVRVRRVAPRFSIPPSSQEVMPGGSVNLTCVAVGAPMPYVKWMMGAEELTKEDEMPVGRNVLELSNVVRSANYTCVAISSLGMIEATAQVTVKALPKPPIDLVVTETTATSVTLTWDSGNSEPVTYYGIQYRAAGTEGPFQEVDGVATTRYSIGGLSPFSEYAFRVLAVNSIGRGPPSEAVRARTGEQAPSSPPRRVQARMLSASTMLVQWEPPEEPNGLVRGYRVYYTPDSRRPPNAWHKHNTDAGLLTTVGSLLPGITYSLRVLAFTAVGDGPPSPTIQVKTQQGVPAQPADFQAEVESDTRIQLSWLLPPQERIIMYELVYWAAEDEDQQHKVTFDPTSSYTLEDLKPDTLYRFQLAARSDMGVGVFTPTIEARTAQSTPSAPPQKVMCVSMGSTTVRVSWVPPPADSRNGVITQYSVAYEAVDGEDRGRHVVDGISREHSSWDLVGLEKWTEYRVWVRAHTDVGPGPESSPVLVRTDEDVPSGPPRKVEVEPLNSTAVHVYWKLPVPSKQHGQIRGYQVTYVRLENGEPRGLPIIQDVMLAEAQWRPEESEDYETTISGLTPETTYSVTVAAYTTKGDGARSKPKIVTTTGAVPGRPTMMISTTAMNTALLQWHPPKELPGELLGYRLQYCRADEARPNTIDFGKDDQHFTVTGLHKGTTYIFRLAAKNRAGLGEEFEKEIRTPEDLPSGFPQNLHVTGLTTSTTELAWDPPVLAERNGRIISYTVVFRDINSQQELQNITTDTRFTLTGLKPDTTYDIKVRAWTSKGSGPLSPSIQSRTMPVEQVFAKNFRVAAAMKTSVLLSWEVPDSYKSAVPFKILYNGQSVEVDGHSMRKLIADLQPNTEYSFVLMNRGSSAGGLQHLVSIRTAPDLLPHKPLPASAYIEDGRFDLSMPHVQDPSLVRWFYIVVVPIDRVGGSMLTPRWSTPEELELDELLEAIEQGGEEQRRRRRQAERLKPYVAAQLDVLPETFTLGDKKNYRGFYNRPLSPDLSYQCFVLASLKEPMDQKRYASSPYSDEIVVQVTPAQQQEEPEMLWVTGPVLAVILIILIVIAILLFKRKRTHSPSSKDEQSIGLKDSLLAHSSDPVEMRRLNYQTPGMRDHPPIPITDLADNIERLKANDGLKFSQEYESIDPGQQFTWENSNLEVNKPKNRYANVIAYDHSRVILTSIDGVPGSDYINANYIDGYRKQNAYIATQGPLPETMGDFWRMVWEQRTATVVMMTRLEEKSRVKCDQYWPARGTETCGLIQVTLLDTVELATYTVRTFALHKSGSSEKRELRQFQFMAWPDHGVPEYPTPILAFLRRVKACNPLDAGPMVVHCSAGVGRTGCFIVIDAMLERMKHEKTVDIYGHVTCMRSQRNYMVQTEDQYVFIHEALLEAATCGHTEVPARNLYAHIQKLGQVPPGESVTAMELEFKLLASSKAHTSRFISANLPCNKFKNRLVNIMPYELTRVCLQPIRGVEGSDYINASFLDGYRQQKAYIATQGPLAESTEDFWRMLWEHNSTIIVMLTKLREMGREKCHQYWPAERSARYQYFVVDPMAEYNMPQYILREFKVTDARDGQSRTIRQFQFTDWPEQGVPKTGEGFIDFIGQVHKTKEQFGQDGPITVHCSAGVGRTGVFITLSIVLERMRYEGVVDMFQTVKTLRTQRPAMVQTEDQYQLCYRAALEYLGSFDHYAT

IC50 [1] [µM]	inhibition [6] [%]	SMILES	other results
> 20	–	COc1cc(C(=O)OCCOC(=O)c2cc(Br)c(O)c(OC)c2)cc(Br)c1O	–
–	25	O=C(OCCOC(=O)c1cc(O)c(O)c(Br)c1)c1cc(O)c(O)c(Br)c1	–
3	–	O=C(OC1OC[C@@H](OC(=O)c2ccc(O)c(O)c2)[C@H](OC(=O)c2ccc(O)c(O)c2)[C@H]1OC(=O)c1ccc(O)c(O)c1)c1ccc(O)c(O)c1 (stereo not given in full)	–
> 20	–	COc1cc(C(=O)OCCOC(=O)c2cc(Br)c(OC)c(OC)c2)cc(Br)c1OC	–
–	43.6	CC(C)(C)[Si](C)(C)Oc1cc(C(=O)OC[C@H]2OC(OC(=O)c3cc(Br)c(O[Si](C)(C)C(C)(C)C)c(O[Si](C)(C)C(C)(C)C)c3)[C@H](OC(=O)c3cc(Br)c(O[Si](C)(C)C(C)(C)C)c(O[Si](C)(C)C(C)(C)C)c3)[C@@H]2OC(=O)c2cc(Br)c(O[Si](C)(C)C(C)(C)C)c(O[Si](C)(C)C(C)(C)C)c2)cc(Br)c1O[Si](C)(C)C(C)(C)C (stereo not given in full)	–
–	41.9	CC(C)(C)[Si](C)(C)Oc1cc(C(=O)OC2OC[C@@H](OC(=O)c3cc(Br)c(O[Si](C)(C)C(C)(C)C)c(O[Si](C)(C)C(C)(C)C)c3)[C@H](OC(=O)c3cc(Br)c(O[Si](C)(C)C(C)(C)C)c(O[Si](C)(C)C(C)(C)C)c3)[C@H]2OC(=O)c2cc(Br)c(O[Si](C)(C)C(C)(C)C)c(O[Si](C)(C)C(C)(C)C)c2)cc(Br)c1O[Si](C)(C)C(C)(C)C (stereo not given in full)	–
1.5	–	COc1cc(C(=O)OC[C@H]2OC(OC(=O)c3cc(Br)c(O)c(OC)c3)[C@H](OC(=O)c3cc(Br)c(O)c(OC)c3)[C@@H]2OC(=O)c2cc(Br)c(O)c(OC)c2)cc(Br)c1O (stereo not given in full)	–
–	32.8	CC(C)(C)[Si](C)(C)Oc1cc(C(=O)OCCOC(=O)c2cc(Br)c(O[Si](C)(C)C(C)(C)C)c(O[Si](C)(C)C(C)(C)C)c2)cc(Br)c1O[Si](C)(C)C(C)(C)C	–
3.41	–	COc1cc(C(=O)OC[C@H]2OC(OC(=O)c3cc(Br)c(OC)c(OC)c3)[C@H](OC(=O)c3cc(Br)c(OC)c(OC)c3)[C@@H]2OC(=O)c2cc(Br)c(OC)c(OC)c2)cc(Br)c1OC (stereo not given in full)	–
> 20	–	O=C(OCCOC(=O)c1ccc(O)c(O)c1)c1ccc(O)c(O)c1	–
0.2	99	O=C(O[C@@H]1OC[C@@H](OC(=O)c2cc(O)c(O)c(Br)c2)[C@H](OC(=O)c2cc(O)c(O)c(Br)c2)[C@H]1OC(=O)c1cc(O)c(O)c(Br)c1)c1cc(O)c(O)c(Br)c1	–
8.45	–	COc1cc(C(=O)OCC(COC(=O)c2cc(Br)c(O)c(OC)c2)OC(=O)c2cc(Br)c(O)c(OC)c2)cc(Br)c1O	–
12.3	–	O=C(OCC(COC(=O)c1ccc(O)c(O)c1)OC(=O)c1ccc(O)c(O)c1)c1ccc(O)c(O)c1	–
0.75	–	COc1cc(C(=O)O[C@@H]2OC[C@@H](OC(=O)c3cc(Br)c(O)c(OC)c3)[C@H](OC(=O)c3cc(Br)c(O)c(OC)c3)[C@H]2OC(=O)c2cc(Br)c(O)c(OC)c2)cc(Br)c1O	–
> 20	–	COc1cc(C(=O)OCC(COC(=O)c2cc(Br)c(OC)c(OC)c2)OC(=O)c2cc(Br)c(OC)c(OC)c2)cc(Br)c1OC	Activity [7]: inactive
–	12	CC(C)(C)[Si](C)(C)Oc1cc(C(=O)OCC(COC(=O)c2cc(Br)c(O[Si](C)(C)C(C)(C)C)c(O[Si](C)(C)C(C)(C)C)c2)OC(=O)c2cc(Br)c(O[Si](C)(C)C(C)(C)C)c(O[Si](C)(C)C(C)(C)C)c2)cc(Br)c1O[Si](C)(C)C(C)(C)C	–
–	24.2	CC(C)(C)[Si](C)(C)Oc1cc(C(=O)O)cc(Br)c1O[Si](C)(C)C(C)(C)C	–
2.2	–	O=C(OC[C@H]1OC(OC(=O)c2ccc(O)c(O)c2)[C@H](OC(=O)c2ccc(O)c(O)c2)[C@@H]1OC(=O)c1ccc(O)c(O)c1)c1ccc(O)c(O)c1 (stereo not given in full)	–
1.11	–	COc1cc(C(=O)OC2OC[C@@H](OC(=O)c3cc(Br)c(OC)c(OC)c3)[C@H](OC(=O)c3cc(Br)c(OC)c(OC)c3)[C@H]2OC(=O)c2cc(Br)c(OC)c(OC)c2)cc(Br)c1OC (single isomer, unassigned)	Activity [7]: inactive

SMILES	IC50 [1] [µM]	inhibition [6] [%]	other results
O=C(OCC(COC(=O)c1cc(O)c(O)c(Br)c1)OC(=O)c1cc(O)c(O)c(Br)c1)c1cc(O)c(O)c(Br)c1	0.24	95.5	Ratio IC50 (Homo sapiens): 8; inhibition [2]: < 25%; IC50 [3]: Not Active; IC50 [4]: 4.53 µM; IC50 [5]: 1.98 µM
O=C(OC[C@H]1OC(OC(=O)c2cc(O)c(O)c(Br)c2)[C@H](OC(=O)c2cc(O)c(O)c(Br)c2)[C@@H]1OC(=O)c1cc(O)c(O)c(Br)c1)c1cc(O)c(O)c(Br)c1 (stereo not given in full)	0.19	96.4	Ratio IC50 (Homo sapiens): 32; Activity (C2C12 [8]): Non-Toxic; inhibition [2]: < 25%; IC50 [3]: Not Active; Drug absorption (C2C12 (Mus musculus)): 74 pmol; IC50 [4]: 15.9 µM; inhibition [9]: Active; inhibition [10]: Active; IC50 [5]: 5.94 µM; Drug uptake [11]: 36.9%; inhibition [12]: Active; Activity [7]: Active; Activity (C2C12 [13]): Non-Toxic; inhibition [14]: Active
